Measured values published in paper PMC7445463 (Diabetologia, 2020).
“And” between values parts separate entries of the source, which are not always exact repeats. Equal values may be shown once.

What was measured:
[1] = test system: diabetic patients with chronic heart failure; assay type: in vivo, human; settings: metformin 2 g/day for 3 months
[2] = test system: mouse and human primary PaSC and immortalized imPaSC; test: Signalling and gene expression in pancreatic stellate cells; assay type: cell-based; settings: Met 0.1-10 mM
glucokinase [3] = molecular target: T1, glucokinase (Homo sapiens, UniProt P35557); test: Simplici-T1 Phase 1b/2 trial; assay type: in vivo
T1 sequence (P35557 1-465): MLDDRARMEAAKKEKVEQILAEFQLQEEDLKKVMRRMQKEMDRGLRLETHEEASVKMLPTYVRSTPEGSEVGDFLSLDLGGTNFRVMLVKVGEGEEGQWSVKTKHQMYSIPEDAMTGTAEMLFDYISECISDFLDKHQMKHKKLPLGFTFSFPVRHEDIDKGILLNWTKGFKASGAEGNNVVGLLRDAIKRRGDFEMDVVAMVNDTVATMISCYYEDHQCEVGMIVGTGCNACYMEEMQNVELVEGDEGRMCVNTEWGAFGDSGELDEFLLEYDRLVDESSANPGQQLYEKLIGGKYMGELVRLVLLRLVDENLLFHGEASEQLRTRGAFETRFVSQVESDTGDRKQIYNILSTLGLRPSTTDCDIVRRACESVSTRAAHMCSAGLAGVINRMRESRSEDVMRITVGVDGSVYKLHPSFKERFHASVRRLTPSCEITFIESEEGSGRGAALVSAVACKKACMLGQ

glucokinase [4] = molecular target: T1, glucokinase; settings: type 2 diabetes (n=190); cited from earlier work
[5] = Intrajejunal metformin with or without bile exclusion or TCA, T2DM; assay type: in vivo, human; settings: 1 g intrajejunal; endogenous bile included
[6] = Portal vein and arterialized lactate after oral metformin; assay type: in vivo, human; settings: 90 minutes after 1000 mg oral
[7] = 42-h fast crossover trial with or without metformin; assay type: in vivo, human; settings: 1 g twice daily for a week
[8] = test system: human hepatocytes (HepG2); test: GDF15 and FGF21 expression in hepatocytes; assay type: cell-based; settings: 2 mM, up to 24-h
[9] = Serum uteroglobin before and after metformin monotherapy; assay type: in vivo, human; settings: after 12 months monotherapy; before 14.43±0.97; n=20
human heart = test: Metformin uptake in the human heart by PET scanning; assay type: in vivo
[10] = test system: patients with type 2 diabetes; test: Network meta-analysis of antidiabetic medications on blood pressure; design: species or system human; settings: frequentist random-effects network meta-analysis, 192 studies
[11] = metformin vs placebo crossover in DM and chronic heart failure; assay type: in vivo, human; settings: 2 g/day, 3 months vs placebo
[12] = DIO mice under 50% dietary restriction, indirect calorimetry; assay type: in vivo, mouse
DIO C57/B6 mice = test: gastric emptying and weight in DIO mice; assay type: in vivo, mouse; settings: 14-day
[13] = Insulin icodec vs IGlar U100 26-week phase 2 trial; assay type: in vivo, human
Summary of the method: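 Randomized, double-blind, double-dummy, treat-to-target phase 2 trial lasting 26 weeks. Participants were insulin-naïve adults with T2D and HbA1c 7.0-9.5% on metformin ± DPP4i, randomized 1:1 (n=247). Starting doses were 70 U once weekly or 10 U once daily, titrated weekly to a pre-breakfast SMBG target of 3.9-6.0 mmol/L. The primary endpoint was HbA1c change from baseline to week 26; FPG and mean weekly dose over the last two weeks were secondary.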

[14] = stated as background; cited from earlier work
[15] = test system: individuals with type 2 diabetes; test: insulin icodec PK/PD trial; design: species or system human; settings: in vivo
HG-CD34+ stem cells = test: ROS production in CD34+ stem cells; assay type: cell-based, human; settings: n=3
individuals with obesity = assay type: in vivo, human
[16] = test system: human ventricular cardiac fibroblasts (HCF); test: Human ventricular cardiac fibroblasts, mRNA expression by RT-qPCR; assay type: cell-based; settings: TGF-β treatment; p<0.01

For `CN(C)C(=N)N=C(N)N` [MET, metformin], the “cardiac functions as assessed by echocardiography and spiroergometry” value [1] was “did not change”, the HbA1c ([1]; compared to placebo) was “reduced” and the “levels of yes-associated protein 1 (YAP)” value [2] was “inhibited”.
With `CCCO[C@H]1CC[C@H](N(C(=O)Nc2ncc(SCC(=O)O)s2)C2CCCCC2)CC1` [TTP399] the “plasma β-hydroxybutyrate or urine ketones vs placebo” value (glucokinase [3]; 12 weeks) was “no significant or clinically relevant increases”, the severe hypoglycemia (glucokinase [3]; 12 weeks) was “No incidents” and the “improvement of TIR 70-180 vs placebo” value (glucokinase [3]; Part 1 (n=19)) was 12%. For the same compound, the “A1C vs placebo, trial product estimand” value (glucokinase [3]; Part 2 (n=85), 12 weeks) was -0.32% and -0.3%, the “improvement of (daytime) TIR” value (glucokinase [3]; Part 2, ITT) was 8% and the responders (glucokinase [3]; Part 2, placebo 12%) was 42%. The A1C vs placebo (glucokinase [4]) was −0.9%.
For `CN(C)C(=N)N=C(N)N` [metformin], the “plasma glucose iAUC 0-180 min” value [5] was 516 ± 46 mmol·min/L, the “increase of lactate concentration, arterialized blood” value [6] was 2% and the “increase of lactate concentration, portal vein” value ([6]; n=8 cirrhotic participants) was 23%. The “serum FGF21” value ([7]; without 146 ± 30) was 156 ± 29 ng/mL, the “serum GDF15” value ([7]; without 607 ± 89) was 1004 ± 61 ng/mL and the “increase of FGF21 mRNA” value [8] was 12 fold. The “increase of GDF15 mRNA” value [8] was 4 fold, the serum uteroglobin [9] was 16.47 ± 1.33 ng/mL and the “metformin uptake in healthy human hearts” value (human heart) was “no uptake”. The “systolic blood pressure, mean difference compared to placebo” value [10] was -1.21 mmHg and the “GLP-1 and peptide YY during meal test” value [11] was “increased”.
For `CC[C@H](C)[C@H](NC(=O)[C@H](CC(C)C)NC(=O)[C@H](Cc1c[nH]c2ccccc12)NC(=O)[C@H](CCC(N)=O)NC(=O)[C@@H](NC(=O)[C@H](Cc1ccccc1)NC(=O)[C@H](C)NC(=O)[C@H](CCCCNC(=O)COCCOCCNC(=O)COCCOCCNC(=O)CC[C@H](NC(=O)CCCCCCCCCCCCCCCCCCC(=O)O)C(=O)O)NC(=O)[C@H](CCC(N)=O)NC(=O)[C@H](C)NC(=O)[C@@H](NC(=O)[C@H](CCCCN)NC(=O)[C@H](CC(=O)O)NC(=O)[C@H](CC(C)C)NC(=O)C(C)(C)NC(=O)[C@@H](NC(=O)[C@H](CO)NC(=O)[C@H](Cc1ccc(O)cc1)NC(=O)[C@H](CC(=O)O)NC(=O)[C@H](CO)NC(=O)[C@@H](NC(=O)[C@H](Cc1ccccc1)NC(=O)[C@@H](NC(=O)CNC(=O)[C@H](CCC(=O)O)NC(=O)C(C)(C)NC(=O)[C@@H](N)Cc1ccc(O)cc1)[C@@H](C)O)[C@@H](C)O)[C@@H](C)CC)[C@@H](C)CC)C(C)C)C(=O)N[C@@H](C)C(=O)NCC(=O)NCC(=O)N1CCC[C@H]1C(=O)N[C@@H](CO)C(=O)N[C@@H](CO)C(=O)NCC(=O)N[C@@H](C)C(=O)N1CCC[C@H]1C(=O)N1CCC[C@H]1C(=O)N1CCC[C@H]1C(=O)N[C@@H](CO)C(N)=O` [tirzepatide], the “weight loss during dietary restriction” value ([12]; 3 nmol/kg QD, 14 days, vehicle 15.2±1.2, pair fed 17.0±0.7) was 22.4±1.3%, the “increase of fat utilization vs vehicle” value ([12]; during DR) was “more than 30%” and the “energy expenditure during dietary restriction” value ([12]; reduction, indirect calorimetry) was “maintained similar to levels prior to DR”. The “GE delay after chronic treatment” value (DIO C57/B6 mice) was “abolished after 14-day chronic treatment”.
In the case of Insulin icodec, the “estimated treatment ratio of weekly dose vs IGlar U100” value ([13]; 95% CI 0.69, 0.94) is reported as 0.81, the “estimated treatment difference HbA1c vs IGlar U100” value ([13]; 95% CI -0.38, 0.02) is reported as -0.18% and the “estimated treatment difference FPG vs IGlar U100” value ([13]; 95% CI -0.66, 0.23) is reported as -0.22 mmol/L. The “estimated mean HbA1c at week 26” value ([13]; baseline 8.1 icodec, 8.0 IGlar U100) was 6.7%, the “estimated mean FPG at week 26” value ([13]; in vivo) was 6.84 mmol/L and the “estimated mean weekly insulin dose, last two weeks” value ([13]; in vivo) was 229 U/week. The “level 2 and 3 hypoglycaemia” value ([13]; on-treatment period) was 53 events per 100 patient years of exposure, the “estimated mean change in HbA1c from baseline” value ([13]; week 26) was -1.33 %-points and the terminal half-life [14] was ~ 196 hours.
For insulin icodec, the “geometric mean half-life (t½)” value [15] was 196 h.
For liraglutide, the “HG-induced production of ROS” value (HG-CD34+ stem cells) was “significant reduction”, the “change in heart rate during the 1-year treatment phase” value (individuals with obesity; liraglutide 3.0 mg/day, with or without exercise, PLA -0.7) was 3.7 min⁻¹ and the “systolic and diastolic BP during the 1-year treatment phase” value (individuals with obesity; no group differences) was “decreased”.
For transforming growth factor beta [TGF-β], the “TNC expression in HCF” value [16] was “upregulated TNC expression”.
